Screens from PubChem BioAssay.
The list is not random: actives were taken first. Their share in the collection is about 2.3%.
HCV NS3 hel inh – blocks Hepatitis C virus NS3 helicase unwinding; inhibition, % at 10.9 µM; NS3 helicase DNA unwinding, Cy5 molecular beacon fluorescence; hit rate 0.56% among 290,000;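 active = inhibition above the mean of all tested compounds plus 3 SD, set per campaign, cut at about 35% in these data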;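 note: 0% = DMSO wells and 100% = thioflavine S control wells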
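Material: hepatitis C virus NS3 helicase domain fragment enzyme; measured by: Cy5 fluorescence, 0 and 60 min reads; control set: DMSO and thioflavine S; incubation: 60 min unwinding reaction at 25 °C after ATP addition; read-out basis: % inhibition from 60/0 min fluorescence ratio, DMSO 0%, thioflavine S 100%; repeats: singlicate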
GPR7 antag – antagonists of human GPR7 (neuropeptides B/W receptor 1). hit rate 1.1% among 290,000. GPR7-expressing cells, fluorescence antagonist assay. AID 1861. inhibition, % at 4.4 µM; in the data active = inhibition above about 16%, passing the limit was not always enough;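 note: cells stimulated with the agonist NPW; 0% = agonist with vehicle and 100% = vehicle without agonist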
Target sequence (P48145 whole entry, looked up): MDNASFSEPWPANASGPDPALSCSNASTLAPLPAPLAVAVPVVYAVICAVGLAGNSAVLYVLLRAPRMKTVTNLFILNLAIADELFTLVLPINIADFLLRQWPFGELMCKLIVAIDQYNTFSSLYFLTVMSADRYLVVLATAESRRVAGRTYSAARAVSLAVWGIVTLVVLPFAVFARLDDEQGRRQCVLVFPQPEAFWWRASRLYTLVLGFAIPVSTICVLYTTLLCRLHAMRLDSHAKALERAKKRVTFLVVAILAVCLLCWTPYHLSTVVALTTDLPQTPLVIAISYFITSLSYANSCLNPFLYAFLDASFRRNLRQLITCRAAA
core dimer inh – blocks dimerization of HCV core protein; TR-FRET GST/Flag-core106 dimerization, 1536-well; inhibition, % at 5 µM; hit rate 0.33% among 300,000; AID 1899;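 active = inhibition above the mean of all tested compounds plus 3 SD, set per screening campaign, cut at about 45% in these data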
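Assay system: tagged HCV core106 pair (GST and Flag); medium: KF-containing HEPES buffer, pH 7.45, DTT, CHAPS, BSA; also added: Eu donor and XL665 acceptor anti-tag antibodies; dosing: 5 µM single dose; timing: compound-protein-antibody incubation 4 h at 22.5 °C; signal: TR-FRET 671 and 617 nm emission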
EBNA-1 inhibitor – blocks EBNA-1 binding to DNA; inhibition, % at 14.8 µM; EBNA-1 DNA binding, fluorescence polarization; hit rate 0.34% among 300,000; in the data active = inhibition above about 28%
ZTA DNA inh – counter-screen for EBNA-1 inhibitors: inhibitors of Epstein-Barr virus ZTA. P03206. ZTA-DNA binding, fluorescence polarization. inhibition, % at 11 µM. hit rate 0.15% among 320,000. AID 2234; in the data active = inhibition above about 33%
Target sequence (P03206 whole entry, looked up): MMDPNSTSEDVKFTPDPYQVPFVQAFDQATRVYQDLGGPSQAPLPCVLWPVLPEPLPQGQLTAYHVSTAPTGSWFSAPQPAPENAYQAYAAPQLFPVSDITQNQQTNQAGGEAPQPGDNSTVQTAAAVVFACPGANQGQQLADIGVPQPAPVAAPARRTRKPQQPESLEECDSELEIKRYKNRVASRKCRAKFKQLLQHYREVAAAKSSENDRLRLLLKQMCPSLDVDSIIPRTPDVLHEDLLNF
EBV gp42 block – EBV gp42 inhibition. Fluorescence polarization binding assay, mP read-out. inhibition, % (tested at 21.74 µM). hit rate 0.42% among 220,000; in the data active = inhibition above about 50%
EBNA-1 inh conf – EBNA-1 (EBV) inhibition, confirmation; inhibition, % at 14.8 µM; hit rate 35% among 830; AID 2292; shares compounds with EBNA-1 inhibitor; Recombinant EBNA-1 DBD, Cy5-DNA fluorescence polarization;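 active = mean inhibition across replicates above a set limit taken from the earlier primary screen, cut at about 28% in these data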;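 note: plate controls were EBNA-1 protein with DMSO for no effect and wells lacking EBNA-1 for full effect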
ZTA DNA inh trip – counter-screen for EBNA-1 inhibitors: Epstein-Barr virus ZTA inhibitors, triplicate; shares compounds with EBNA-1 inhibitor; Zta-ZRE DNA binding, Cy5 fluorescence polarization; inhibition, % at 11.1 µM; 830 tested, under 10 active; AID 2328;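 active = mean inhibition over triplicates above a set limit taken from the primary EBNA-1 screen, cut at about 37% in these data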;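 note: purified full length Zta protein with Cy5 labeled ZRE DNA probe; 0% = Zta with DMSO and 100% = wells lacking Zta protein; inhibitors lower polarization by freeing the labeled DNA probe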
Numbers without * were called inactive; nt = not tested or not shown.

SMILES | HCV NS3 hel inh | GPR7 antag | core dimer inh | EBNA-1 inhibitor | ZTA DNA inh | EBV gp42 block | EBNA-1 inh conf | ZTA DNA inh trip
CCc1nnc(NC(=O)CSc2ccc(-c3nc4ccccc4[nH]3)cn2)s1 | -10 | 5 | 12 | 58* | 14 | 6 | 53* | 0
O=C(CSc1nnnn1-c1cccnc1)Nc1ccc(F)cc1F | 3 | -1 | 6 | 1 | -4 | nt | nt | nt
CCc1c(C)sc2nc(SCC(=O)Nc3cc(C)on3)n(CCOC)c(=O)c12 | 14 | 11 | 5 | 34* | 9 | -11 | 12 | -13
Cc1nc2cc(NC(=O)Nc3cccc4ccccc34)ccc2n1C | -17 | -11 | 2 | 7 | -1 | 2 | nt | nt
Cc1nc(N2CCCCC2)c2c(C)c(C(=O)Nc3ccc4c(c3)OCCO4)sc2n1 | -6 | -34 | 1 | -15 | 5 | nt | nt | nt
CCC(C)Nc1nnnc2c1sc1nc3c(cc12)COC(C)(C)C3 (centres undefined) | -12 | -1 | 0 | -13 | -5 | -17 | nt | nt
COc1ccccc1C(=O)NC1CCN(C(=S)NCCc2ccccc2)CC1 | -7 | -6 | 0 | -12 | -9 | -17 | nt | nt
COc1ccc(-n2c(SCC(=O)NCC3CCCO3)nc3c([nH]c4ccccc43)c2=O)cc1 (centres undefined) | -13 | -3 | -6 | 110* | 8 | nt | 123* | -12
O=C(N/N=C/c1ccc(COc2ccc(Br)cc2)o1)c1ccco1 | -6 | -13 | 5 | 59* | -14 | -4 | 6 | 2
Cc1ccc(C(=O)COC(=O)CNC(=O)c2ccc(N3C(=O)c4ccccc4C3=O)cc2)cc1C | -2 | 5 | 0 | 29* | 11 | -1 | 10 | 6
COc1cccc(CCNC(=O)C2CCC(=O)N(C3CC3)C2)c1OC (centres undefined) | -7 | -5 | nt | nt | nt | nt | nt | nt
Cc1ccc(NS(=O)(=O)c2c(C(=O)N3CCCC3)c(C)n(C)c2C)cc1 | -2 | -8 | -6 | -19 | 3 | nt | nt | nt
CCN1C(=O)/C(=C2/C=Cc3cc(C)ccc3N2CC)N(C)C1=S | 1 | 4 | -46 | 29* | -3 | -18 | -3 | -10
Cc1ccc(-c2nn3c(-c4ccco4)nnc3c3ccccc23)cc1S(=O)(=O)NCC1CCCO1 (centres undefined) | 9 | 4 | 17 | 86* | 2 | -1 | -4 | -6
NC(=O)c1cccc(NC(=O)Nc2ccc(Cl)cc2)c1 | -5 | -4 | 14 | 38* | 7 | nt | 7 | 5
O=C(NCCN1CCNC1=O)C1CCC(=O)N(Cc2cccc(C(F)(F)F)c2)C1 (centres undefined) | 15 | 8 | -18 | -23 | -7 | nt | nt | nt
O=C(c1cccc(-c2ccc(O)cc2)c1)N1CCN(c2ccc(F)cc2)CC1 | -3 | 17 | 6 | 40* | -6 | -4 | 20 | -3
O=C(COC(=O)c1ccc(CNS(=O)(=O)c2ccc(F)c(Cl)c2)cc1)NC1CCCCCCC1 | 1 | 2 | 14 | 3 | 1 | 8 | nt | nt
Cc1ccc(/C=C2\SC(=S)N(CC3CCCO3)C2=O)o1 (centres undefined) | 23 | -1 | -4 | -3 | -14 | -14 | nt | nt
O=S(=O)(NCCOc1ccccc1)c1ccc2ccccc2c1 | -2 | -3 | -1 | 31* | 9 | 4 | 14 | -2
FC(F)(F)c1ccccc1C1=CC(c2ccccc2)n2ncnc2N1 (centres undefined) | nt | nt | -7 | -5 | 0 | nt | nt | nt
CS(=O)(=O)c1ccc(Cl)c(NC(=O)Cc2c(F)cccc2Cl)c1 | -9 | -9 | 11 | 44* | -6 | 0 | 30* | -12
COc1cccc(NC(=O)CN(C)C(=O)c2ccc3c(c2)S(=O)(=O)N=C2CCCCCN23)c1 | nt | nt | -6 | -8 | 1 | nt | nt | nt
COc1cccc(NC2c3ccccc3C(=O)N2Cc2ccco2)c1 (centres undefined) | 0 | -1 | 28 | 7 | 2 | -11 | nt | nt
Cc1ccc2nc(SCC(=O)NCc3cccs3)c(C#N)cc2c1 | -5 | -5 | 37 | 33* | 5 | -23 | -1 | 7
SMILES | HCV NS3 hel inh | GPR7 antag | core dimer inh | EBNA-1 inhibitor | ZTA DNA inh | EBV gp42 block | EBNA-1 inh conf | ZTA DNA inh trip
CC(=O)c1ccc(NC(=O)C(C)NCc2ccccc2Cl)cc1 (centres undefined) | 5 | 7 | 5 | 4 | 5 | -21 | nt | nt
COc1cccc(Nc2nnc(SCn3nnc4ccccc4c3=O)s2)c1 | 2 | -11 | 6 | 43* | 4 | -8 | 38* | 16
CC1(/[N+]([O-])=C\c2ccccc2F)CCCCC1=O (centres undefined) | 7 | -13 | -1 | 1 | 9 | -5 | nt | nt
COc1ccc(OCCCC(=O)OCC(=O)Nc2nnc(-c3ccccc3)o2)cc1 | nt | nt | nt | nt | 11 | nt | nt | nt
COc1ccc(NC(=O)CN(C)C(=O)c2cc(-c3ccc(OC)cc3)nc3ccccc23)cc1 | nt | nt | 5 | 31* | 3 | nt | 0 | -3
COC(=O)c1c(C)[nH]c(C=O)c1-c1ccccc1 | -4 | -13 | 4 | 5 | -10 | 3 | nt | nt
COc1ccc(CNC(=O)CNC(=O)c2ccc(Br)o2)cc1OC | 7 | 3 | -1 | -5 | 7 | nt | nt | nt
COc1ccc(CCC(C)NCC(C)c2ccccc2)cc1 (centres undefined) | 0 | -6 | -28 | -9 | -19 | nt | nt | nt
COc1cc(NC(=O)c2ccccc2)c(OC)cc1NC(=O)Cc1ccc(Br)cc1 | -14 | -25 | 9 | 36* | 8 | nt | 50* | 1
O=S(=O)(c1ccc(Cl)cc1)n1cccn1 | 1 | 5 | -5 | 10 | 2 | -3 | nt | nt
COCCN1C(=O)c2cc(C(=O)Nc3ccc(OC)c(OC)c3)ccc2C1Nc1ccc(OC)c(OC)c1 (centres undefined) | -3 | -6 | -3 | 3 | -3 | -8 | nt | nt
Cc1cccc(NC(=O)c2ccc(N3C(=O)C4C5C=CC(C6CC56)C4C3=O)cc2)c1 (centres undefined) | -9 | 14 | -5 | 57* | 11 | nt | 41* | 7
COc1ccc(S(=O)(=O)Nc2nnc(Cc3ccc(OC)c(OC)c3)s2)cc1 | 15 | 3 | 9 | 7 | 1 | 2 | nt | nt
Cc1cc(C(=O)OCC(=O)Nc2nc(-c3ccccc3)cs2)c(C)o1 | 5 | 8 | 13 | 34* | 7 | -12 | 10 | -10
O=C(COc1ccc2ccccc2c1)NNC(=O)Cc1ccccc1 | 1 | 5 | -5 | 28* | 6 | 13 | 35* | 11
COc1ccc(-c2cc(C(=O)Nc3cnn(Cc4ccccc4C)c3)no2)cc1OC | -4 | -12 | 0 | 36* | 1 | 18 | 23 | 10
COc1ccc(NC(=O)C(Cl)=C(Cl)Cl)cn1 | -1 | 21 | nt | nt | nt | -1 | nt | nt
COc1ccccc1NC(=O)Nc1ccc(C(N)=O)cc1 | 1 | 1 | 5 | 46* | 0 | -8 | -9 | 12
